Source: PubChem BioAssay (several laboratories)
In the library only some 1.9% were active in any assay of this set; here they are far more common.
HDAC3 inhib = blocks human histone deacetylase 3; O15379; recombinant HDAC3, fluorogenic peptide/trypsin coupled, fluorescence; inhibition, % at 8.3 µM; actives 0.15% (n = 320,000); in the data active means inhibition above about 26%, passing the limit was not always enough; inconclusive means no clear call, values can overlap the other calls
CaV13 FRET inh = Primary screen for inhibitors of IQ motif and Ca2+-dependent inactivation inhibitor domain binding in CACNA1D, Förster resonance energy transfer in living cells, …; actives 0.098% (n = 340,000); inhibition, % at 12.3 µM; HEK cells, CFP/YFP FRET ICDI-IQ, plate reader, 10 min; percent FRET-ratio fall versus neutral wells;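 active means mean replicate inhibition of at least 30% and at least 1% of replicates passing that level; inconclusive means only one of the two criteria is met; inactive means neither criterion is met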
LANA-H2A inh = blocks KSHV LANA binding to histone H2A/H2B. Q9QR71. cell-free LANA-H2A/H2B peptide, fluorescence polarization. inhibition, % (no concentration beside the values). actives 0.6% (n = 320,000); in the data active means inhibition mostly above about 10%, no sharp cut-off; inactive means mostly below about 6.7%
RanGTP-Imp inh = disruptors of Ran-importin-beta complex formation – biochemical, FRET, CFP-Ran, YFP-importin-beta, homogeneous, primary screen; cell-free CFP-Ran/YFP-importin-beta FRET ratio; AID 2216; inhibition, % (test concentration not listed); actives 1.1% (n = 300,000);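 active means more than half of the replicate wells show a fall in the fluorescence ratio signal beyond about 16%, limit read from the data, passing the limit was not always enough; inconclusive means exactly half of the replicate wells pass the set limit; inactive means fewer than half of replicates pass the limit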
Runt-CBFb FRET = blocks binding of human RUNX1 Runt domain to CBFb | inhibition, % at 20 µM | AID 1496 | Q01196+Q13951 | Cerulean-Runt/Venus-CBFb FRET ratio 530/480, 1 h | actives 0.46% (n = 220,000);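 active means inhibition over about 50% at 20 µM in the single-dose screen, limit read from the data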
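Measured by: fluorescence energy transfer, 422 nm excitation, 530/480 nm emission; test system: Cerulean-tagged RUNX1 Runt domain (FRET donor) fusion protein; buffer or medium: Tris pH 7.5 buffer with BSA; compound: one dose, 20 µM compound, 1% DMSO; times: two 1 h room-temperature incubations shielded from light; benchmarks: unlabeled CBFb 5 µM, positive control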
Runt-SMMHC FRET = blocks binding of human RUNX1 Runt domain to CBFb-SMMHC | Q01196+Q13951 | Cerulean-Runt/Venus-CBFb-SMMHC FRET ratio 530/480, 1 h | inhibition, % at 20 µM | actives 0.74% (n = 220,000);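 active means mean inhibition across duplicate retests at 20 µM reaching about 50%, limit read from the data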;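 further: inhibitors lower the FRET ratio by blocking Runt binding to CBFb-SMMHC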
YIC FRET counter = counter-screen: alters YIC FRET probe signal | shares compounds with RanGTP-Imp inh | Purified YIC probe, intramolecular FRET ratio YFP/CFP | IC50, µM | actives 40% (n = 1,000);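 active means fitted half-maximal inhibitory concentration no more than tenfold above the top dose tested; inconclusive means flat fit with 30 to 70% activity, or poor fit; inactive means half-maximal concentration beyond tenfold above the top dose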
Of the large screens only hits and unclear results are named; the others gave an inactive call (follow-up assays come after a bar, where shown).

OC(c1ccncc1)(c1ccc(F)cc1)c1ccc(F)cc1	none
CCCCCn1c(=O)c(C(=O)Nc2ccccc2)c(O)c2ccccc21	none (no result: Runt-CBFb FRET, Runt-SMMHC FRET)
COCCCn1c(N)c(C(=O)OC(C)COC)c2nc3ccccc3nc21 (stereo not given)	RanGTP-Imp inh 25, Runt-CBFb FRET 79, Runt-SMMHC FRET 94 | YIC FRET counter 27
COCCCn1c(N)c(C(=O)Nc2ccccc2)c2nc3ccccc3nc21	RanGTP-Imp inh 19 | YIC FRET counter 25
O=C1NC(=O)C(=CN2CCc3ccccc32)C(=O)N1	RanGTP-Imp inh inconclusive
Cc1cccc(-n2c(O)c(/C=C/C=Nc3ccccc3)c(=O)[nH]c2=O)c1	RanGTP-Imp inh 34 | YIC FRET counter 2.8
COCCNC(=O)c1c(NC(=O)c2ccco2)n(Cc2ccccc2)c2nc3ccccc3nc12	RanGTP-Imp inh 31, Runt-SMMHC FRET 98 (no result: CaV13 FRET inh) | YIC FRET counter 0.93
O=C1NC(=O)N(Cc2ccccc2)C(=O)/C1=C\N1CCCc2ccccc21	RanGTP-Imp inh 27 | YIC FRET counter inactive
C=CCn1c(O)c(C(CC)=NCCc2ccccc2)c(=O)[nH]c1=O	none
CCCCn1c(O)c(C=NCCCN(CC)CC)c(=O)[nH]c1=O	none (no result: CaV13 FRET inh)
CCOP(=O)(Nc1ccc2c(c1)C(=NNC(N)=S)c1ccccc1-2)OCC	none (no result: HDAC3 inhib, LANA-H2A inh, RanGTP-Imp inh, Runt-CBFb FRET, Runt-SMMHC FRET)
COCCOC(=O)C1=C(C)OC(N)=C(C(=O)OC)C12C(=O)Nc1ccccc12 (stereo not given)	RanGTP-Imp inh 16 | YIC FRET counter inactive
CSCCC(c1nnnn1-c1ccc2c(c1)OCCO2)N1CCC(n2c(=O)[nH]c3ccccc32)CC1 (stereo not given)	none (no result: HDAC3 inhib, LANA-H2A inh, RanGTP-Imp inh, Runt-CBFb FRET, Runt-SMMHC FRET)
CCOC(=O)c1c(N)n(CCN2CCCCC2)c2nc3ccccc3nc12	RanGTP-Imp inh 51, Runt-SMMHC FRET 99 (no result: CaV13 FRET inh) | YIC FRET counter 45
C=CCn1c(O)c(C(C)=NCCc2ccccc2)c(=O)[nH]c1=O	RanGTP-Imp inh 23 | YIC FRET counter inactive
CC(C)C[C@H](NP(=O)(O)O[C@@H]1O[C@@H](C)[C@H](O)[C@@H](O)[C@H]1O)C(=O)N[C@@H](Cc1c[nH]c2ccccc12)C(=O)O	none (no result: RanGTP-Imp inh, Runt-CBFb FRET, Runt-SMMHC FRET)
O=C(c1ccccc1F)N1C[C@H]2C[C@@H](C1)c1cccc(=O)n1C2	none (no result: CaV13 FRET inh, Runt-CBFb FRET, Runt-SMMHC FRET)
N#Cc1c(/N=C/c2ccc(O)cc2O)sc2c1C1CCN2CC1	RanGTP-Imp inh 39, Runt-CBFb FRET 64, Runt-SMMHC FRET 59 | YIC FRET counter inactive
